Here are results for 19 compounds from ChEMBL document CHEMBL1140200, “Synthesis and pharmacological evaluation of a second generation of pyridothiadiazine 1,1-dioxides acting as AMPA potentiators” (Bioorg Med Chem, 2008).

Series [1] is described as follows: Lipophilicity, log P by shake flask method. The series is classed as physicochemical. To be noted: octanol/water. In outline:
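Partition coefficient was measured between 1-octanol and phosphate buffer, pH 7.40, by shake-flask, using 1×10^-4 M stock drug solutions in octanol or buffer. Drug concentration after partition was measured by UV spectrophotometry at maximum absorbance.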

For series [2], the system named is Oocyte. Put plainly: Potentiation of Wistar rat AMPA receptor expressed in Xenopus laevis oocytes assessed as 2-fold increase in amplitude of (S)-AMPA-induced current by two electrode voltage-clamp method. In kind it is cell-based. In outline: (§1)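 Xenopus oocytes were injected with rat cortex poly(A+) mRNA (1 mg/mL) and kept 3–4 days at 18 °C in Barth's solution before voltage-clamp recording. (S)-AMPA alone was applied until two similar inward currents were obtained; their mean was set as 100%. Drug was bath-applied at successive increasing concentrations every 5 min 45 s, on 2–3 oocytes. EC2X and EC5X were interpolated as twofold and fivefold current increases; EC50 was taken at half-maximal potentiation.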
Background: Two-electrode voltage clamp holds a large cell at a set potential and records current.

Series [3] relates to Oocyte. Put plainly: Potentiation of Wistar rat AMPA receptor expressed in Xenopus laevis oocytes assessed as 5-fold increase in amplitude of (S)-AMPA-induced current by two electrode voltage-clamp method. The series is classed as cell-based. In outline:
as §1

Series [4] concerns Oocyte. Put plainly: Potentiation of Wistar rat AMPA receptor expressed in Xenopus laevis oocytes assessed as increase in amplitude of (S)-[…] current by two electrode voltage-clamp method relative to AMPA. In kind it is cell-based. Set-up: concentration or dose not given beside the values. In outline: as §1
Series [5] concerns Rattus norvegicus. Description: Cognitive enhancing effect in Wistar rat assessed as improvement in juvenile recognition behavior at 0.3 mg/kp, ip. The series is classed as functional, organism-based. In outline: (§2)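 Adult rats were housed individually for 2 days before testing. After 5-min habituation in the home cage, a 21-day juvenile was introduced for a 5-min session and investigation time T1 was recorded on video. Dosing was i.p. 1 min after that session. The same juvenile was reintroduced 120 min later for 5 min (T2). T2–T1 was analysed by one-way ANOVA; n = 8.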

Series [6] deals with Rattus norvegicus. Description: Cognitive enhancing effect in Wistar rat assessed as improvement in juvenile recognition behavior at 1 mg/kp, ip. The series is classed as functional, organism-based. In outline:
as §2

The subject of series [7] is Rattus norvegicus. Description: Cognitive enhancing effect in Wistar rat assessed as improvement in juvenile recognition behavior at 3 mg/kp, ip. In kind it is functional, organism-based. In outline:
as §2

Series [8] deals with Rattus norvegicus. Put plainly: Cognitive enhancing effect in Wistar rat assessed as improvement in juvenile recognition behavior at 100 mg/kp, po. The series is classed as functional, organism-based.
Series [9] deals with Rattus norvegicus. Description: Cognitive enhancing effect in Wistar rat at 3 mg/kp, ip after 1 hr by one-trial object recognition test. The series is classed as functional, organism-based. In outline:
(§3)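 Adult rats had three 3-min sessions 24 h apart. Two similar objects were presented in session 2. In the last session one object was replaced by a new one. Compound or vehicle was given i.p. 1 h before each session at 0.3, 1, 3 or 10 mg/kg. The read-out was the discrimination index (new − familiar exploration / total exploration) in the last session.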

The subject of series [10] is Rattus norvegicus. Description: Cognitive enhancing effect in Wistar rat at 10 mg/kp, ip after 1 hr by one-trial object recognition test. The series is classed as functional, organism-based. In outline:
as §3

Series [11] concerns Rattus norvegicus. Description: Cognitive enhancing effect in Wistar rat at 100 mg/kp, po after 1 hr by one-trial object recognition test. The series is classed as functional, organism-based.
Series [12] deals with Rattus norvegicus. Description: Toxicity in Wistar rat at 100 mg/kp, po. In kind it is organism-based. To be noted: in vivo.
The species named for series [13] is Rattus norvegicus. Description: Cognitive enhancing effect in Wistar rat after 1 hr by one-trial object recognition test. The series is classed as functional, organism-based. In outline: as §3

Active and inactive are the calls of the source. No cut-off for these calls is given here.

Turning to `CCN1CNS(=O)(=O)c2ncccc21`, in series [1], the logP (as a rule, the decadic logarithm of the partition coefficient of the neutral form, usually between octanol and water) turned out to be 0.12.

As for `Cc1cnc2c(c1)N(C)CNS2(=O)=O`, the results for the EC in the series with Oocyte [2] and in the series with Oocyte [3] were 146 µM and > 300 µM, respectively.

For `CN1CNS(=O)(=O)c2cc(Cl)cnc21`, the EC came out at 21 µM in the series with Oocyte [2] and 81 µM with Oocyte [3].

With `CCN1CN(C)S(=O)(=O)c2ncccc21`, the EC stood at 38 µM in the series with Oocyte [2] and 96 µM with Oocyte [3].

`CCN1CNS(=O)(=O)c2cc(C)ccc21`: the EC turned out to be 25 µM in the series with Oocyte [2] and 95 µM in the series with Oocyte [3]. For the same compound, the Activity in the series with Oocyte [4] is > 1300%.

For the compound `CCN1CNS(=O)(=O)c2cc(Br)ccc21`, the EC is 29 µM with Oocyte [2] and 78 µM in the series on Oocyte [3]. In addition, the Activity with Oocyte [4] is > 1100%.

In the case of `CN1CNS(=O)(=O)c2cc(F)cnc21`, in the series with Oocyte [2], the EC is > 100 µM.

Turning to `NS(=O)(=O)c1cc2c(cc1Cl)NC(C1CC3C=CC1C3)NS2(=O)=O` (stereo not drawn), the figures for the EC in the series with Oocyte [2] and in the series on Oocyte [3] were 1.6 µM and 9.8 µM, respectively. In the series with Oocyte [4], the Activity was found to be 844%.

Regarding `CCN1CN(C)S(=O)(=O)c2cc(Cl)cnc21`, the results for the EC in the series on Oocyte [2] and in the series with Oocyte [3] were 110 µM and 335 µM, respectively.

As to `O=S1(=O)N[C@H]2CCCN2c2ccccc21`, the EC in the series with Oocyte [2] was 24.6 µM; in the series with Oocyte [3], 78.2 µM. In the series with Oocyte [4], the Activity is 1260%.

`CC1Nc2ccc(Cl)cc2S(=O)(=O)N1` (stereo not drawn): the EC worked out at 134 µM in the series on Oocyte [2] and 509 µM with Oocyte [3]. In addition, the Activity with Oocyte [4] was > 700%.

Turning to `CCN1CNS(=O)(=O)c2cc(Br)cnc21`, the EC with Oocyte [2] was 160 µM; with Oocyte [3], > 300 µM.

`CCN1CNS(=O)(=O)c2cc(Cl)cnc21`: the EC with Oocyte [2] is 20 µM; in the series with Oocyte [3], 44 µM. Moreover, the Activity in the series on Oocyte [4] was 1090%; in the series with Rattus norvegicus [12] it was “Non-toxic”; in the series filed under Rattus norvegicus [13], “Dose-dependent effect”. Besides, the result in the series with Rattus norvegicus [5], in the series on Rattus norvegicus [6], in the series with Rattus norvegicus [7], with Rattus norvegicus [9] and in the series with Rattus norvegicus [10] was Active. Further, the result in the series with Rattus norvegicus [8] and in the series on Rattus norvegicus [11] was inactive.

For `CN1CNS(=O)(=O)c2cccnc21`, the EC turned out to be 200 µM in the series with Oocyte [2] and 500 µM in the series with Oocyte [3].

Take `CCN1CNS(=O)(=O)c2cc(F)cnc21`: the EC in the series on Oocyte [2] is 123 µM; with Oocyte [3], 300 µM. Besides, in the series with Oocyte [4], the Activity is > 422%.

Turning to `CCN1CN(C)S(=O)(=O)c2ncc(C)cc21`, the EC with Oocyte [2] was 86 µM; in the series with Oocyte [3] it was > 300 µM.

On to `CCN1CNS(=O)(=O)c2ncc(C)cc21`, for which the EC in the series with Oocyte [2] is 116 µM; in the series with Oocyte [3], > 300 µM. The logP in series [1] was 0.41.

For the compound `CCN1CNS(=O)(=O)c2cc(C)cnc21`, the EC with Oocyte [2] and in the series on Oocyte [3] was > 1000 µM throughout.

As to `CN1CNS(=O)(=O)c2ncccc21`, the EC in the series on Oocyte [2] was determined as 21 µM; with Oocyte [3], 51 µM.
